One may read the inhibition as the relative decrease from the control value, in per cent. In general, IC50 refers to the point on the concentration scale where inhibition reaches its midpoint. As a reminder, the solubility is the dissolved amount per volume that the medium holds. What is called inhibition in vivo is the relative decrease from the control value, in per cent. Low readings indicate a weak effect, high ones a strong effect.

From ChEMBL document CHEMBL3734694, “Design, synthesis, and anticancer evaluation of long-chain alkoxylated mono-carbonyl analogues of curcumin” (Eur J Med Chem, 2015) come the findings set out here.

A short description of series [1]: Cytotoxicity against human MGC803 cells assessed as inhibition of cell proliferation at 10 uM incubated for 72 hrs by MTS assay. Format: functional. The conditions noted are these: MGC-803, 72 h. The method, boiled down: (§1)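 Single-concentration MTS screen at 10 μM. Cells in RPMI-1640 with 10% FBS, seeded at 4000 cells/well in triplicate, attached overnight, then exposed for 72 h at 37°C, 5% CO2. MTS for 4 h; absorbance 490 nm. Reported as % inhibition.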

Series [2] has as its system SGC-7901. The series can be described thus: Induction of apoptosis in human SGC7901 cells assessed as increase in cleaved PARP incubated for 24 hrs by immunoblotting. Format: functional, cell-based. The method, boiled down:
(§2)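 SGC7901 cells treated 24 h at 2.5, 5 or 10 μM. Lysed on ice for 30 min; 60 µg protein run on 10% SDS-PAGE and transferred to PVDF. Blocked in 5% milk. Primary antibodies (cleaved PARP, pro-caspase-3, Bcl-2) overnight at 4°C, HRP secondary 1:300 for 1 h at room temperature. ECL detection. Three experiments.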
For orientation: Immunoblotting shows a protein as a band on a membrane.

The test system of series [3] is CT26. The series can be described thus: Cytotoxicity against mouse CT26 cells assessed as inhibition of cell proliferation incubated for 72 hrs by MTS assay. It counts as functional, cell-based. The conditions noted are these: CT26, 72 h. The method, boiled down: (§3)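 Cells in RPMI-1640 with 10% heat-inactivated FBS at 37°C, 5% CO2. Seeded at 4000 cells/well in triplicate and attached overnight. Exposed to various concentrations for 72 h. MTS added for a further 4 h; absorbance at 490 nm. IC50 = concentration for 50% growth inhibition, as mean ± SEM of three independent tests.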
(Formazan colour is commonly taken as a measure of viable cells.)

The subject of series [4] is SGC-7901. The series can be described thus: Antitumor activity against human SGC7901 cells xenografted in nude mouse assessed as decrease cell proliferation at 50 and 100 mg/kg, po qd for 23 days by Ki67 staining-based immunohistochemistry. Format: functional, organism-based. An outline of the steps: (§4)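 Female nude mice, eight weeks old, injected s.c. with 10 million SGC7901 cells. At about 40 mm³, randomized to 0.5% CMCNA vehicle or daily oral dosing for 23 consecutive days. Tumour halves fixed in 4% paraformaldehyde. 5 μm sections, citrate antigen retrieval. Primary antibody overnight at 4°C (anti-Ki67 1:50, cleaved caspase-3 1:100), then HRP secondary 1:100 for 2 h at 37°C. DAB stain, hematoxylin counterstain.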
In general terms: In xenograft studies the graft and the host belong to different species.

The test system of series [5] is SGC-7901. The series can be described thus: Induction of apoptosis in human SGC7901 cells assessed as decrease in procaspase-3 fragments at 2.5 to 10 uM incubated for 24 hrs by immunoblotting. It counts as functional, cell-based. An outline of the steps: as §2
Series [6] relates to SGC-7901. In words: Antitumor activity against human SGC7901 cells xenografted in nude mouse assessed as increase in cleaved caspase-3 at 50 and 100 mg/kg, po qd for 23 days by DAB substrate-chromogen staining-based immunohistochemistry. Format: functional, organism-based. An outline of the steps:
as §4

A short description of series [7]: Solubility of compound in water.
The nature of series [8]: Cytotoxicity against human SW620 cells assessed as inhibition of cell proliferation incubated for 72 hrs by MTS assay. Format: functional, cell-based. The conditions noted are these: SW-620, 72 h. An outline of the steps: as §3
The subject of series [9] is SGC-7901. The series can be described thus: Induction of apoptosis in human SGC7901 cells assessed as necrotic cells and late apoptotic cells incubated for 30 hrs by PI and Annexin V-FITC-based flow cytometric analysis. Format: functional, cell-based. The method, boiled down: (§5)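 SGC7901 cells grown to 80% confluency in 6-well plates, then treated 30 h with 2.5, 5 or 10 μM. DMSO negative control. Cells washed in ice-cold PBS and stained with FITC-Annexin V and PI in binding buffer. Read by flow cytometry: UR = necrotic/late apoptotic, LR = early apoptotic. Three separate experiments.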

Series [10] in a line: Cytotoxicity against human SW620 cells assessed as inhibition of cell proliferation at 10 uM incubated for 72 hrs by MTS assay. Particulars: SW-620, 72 h. It counts as functional. The method, boiled down: as §1
The nature of series [11]: Cytotoxicity against human GES-1 cells assessed as inhibition of cell proliferation incubated for 72 hrs by MTS assay. Format: functional, cell-based. Particulars: GES1, 72 h. The method, boiled down: as §3
In series [12] the test system is CT26. The series can be described thus: Cytotoxicity against mouse CT26 cells at 10 uM assessed as inhibition of cell proliferation incubated for 72 hrs by MTS assay. It counts as functional. Particulars: CT26, 72 h. The method, boiled down:
as §1

The test system of series [13] is Mus musculus. In words: Toxicity in po dosed nude mouse xenografted with human SGC7901 cells assessed as loss of body weight at 50 and 100 mg/kg, po qd for 23 days. The conditions noted are these: in vivo, 552 h. Format: organism-based, SGC-7901. An outline of the steps:
(§6)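 Female nude mice (8 weeks) bearing s.c. SGC7901 tumours (10 million cells injected) of about 40 mm³. Given 0.5% CMCNA vehicle or 50 or 100 mg/kg/day orally for 23 consecutive days. Observed daily. Body weights monitored for the duration of the study.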

Series [14] relates to SGC-7901. In words: Antitumor activity against human SGC7901 cells xenografted in po dosed nude mouse assessed as decrease in tumor weight administered as once daily for 23 days. It counts as functional, organism-based. An outline of the steps:
(§7)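 SGC7901 xenograft: female nude mice, 8 weeks old, given 10 million cells s.c. At about 40 mm³, randomized to 0.5% CMCNA vehicle or oral daily doses for 23 consecutive days. Calipers every 2 days; volume = π/6 × large diameter × (small diameter)². %ΔT/ΔC determined. Tumours weighed after sacrifice on the final day. Mean ± SEM; Student's t-test.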

Series [15] relates to SGC-7901. The series can be described thus: Induction of apoptosis in human SGC7901 at 10 uM incubated for 30 hrs by PI and Annexin V-FITC-based flow cytometric analysis. Format: functional. The method, boiled down: as §5
Series [16] is described as follows: Cytotoxicity against human MGC803 cells assessed as inhibition of cell proliferation incubated for 72 hrs by MTS assay. Particulars: MGC-803, 72 h. It counts as functional, cell-based. An outline of the steps:
as §3

Series [17] is described as follows: Cytotoxicity against human SGC7901 cells assessed as inhibition of cell proliferation incubated for 72 hrs by MTS assay. It counts as functional, cell-based. The conditions noted are these: SGC-7901, 72 h. The method, boiled down: as §3
A short description of series [18]: Cytotoxicity against human SGC7901 cells assessed as inhibition of cell proliferation at 10 uM incubated for 72 hrs by MTS assay. It counts as functional. Particulars: SGC-7901, 72 h. An outline of the steps:
as §1

Series [19] can be described thus: Antitumor activity against human SGC7901 cells xenografted in nude mouse at 100 mg/kg, po qd for 23 days. It counts as functional. The conditions noted are these: SGC-7901, po, 552 h. The method, boiled down: as §7
The test system of series [20] is Mus musculus. The series can be described thus: Toxicity in po dosed nude mouse xenografted with human SGC7901 cells assessed as drug tolerability by measuring clinical parameters at 50 and 100 mg/kg, po qd for 23 days. Particulars: in vivo, 552 h. It counts as organism-based, SGC-7901. The method, boiled down:
as §6

For series [21], the system named is SGC-7901. The series can be described thus: Induction of apoptosis in human SGC7901 cells assessed as decrease in BCL2 expression at 2.5 to 10 uM incubated for 24 hrs by immunoblotting. It counts as functional, cell-based. An outline of the steps:
as §2

In brackets after ≈: the same amount, converted by molar mass. Activity calls are given as the source filed them. No cut-off for these calls is given here.

`COc1ccccc1/C=C/C(=O)/C=C/c1ccc(OCCCN2CCOCC2)c(OC)c1`: the inhibition at 10 µM in [1] was 80.3%; in series [10], 105%; in series [12] it was 104%; in series [18] it was 75.3%. The Activity entry was “Dose-dependent effect” in [2]; “Dose-dependent effect” in [9]; “Non-toxic” in [13]; 50% in [15]; “Non-toxic” in series [20]. The IC50 was 2.56 µM in series [3]; 1.22 µM in series [8]; 2.62 µM in series [11]; 2.18 µM in [16]; 1.91 µM in [17]. The outcome in series [4], in series [5], in series [6] and in series [21] was Active. The solubility in [7] was found to be 21.2 µg/mL (≈ 48.5 µM). For the same compound, the inhibition result in series [14] is “Dose-dependent effect”. Testing at 100 mg/kg in series [19] gave an inhibition in vivo of 48%.
